ChEMBL document CHEMBL5136960, “Discovery of sustainable drugs for Alzheimer's disease: cardanol-derived cholinesterase inhibitors with antioxidant and anti-amyloid properties” (RSC Med Chem, 2021)
Calls of active or inactive are those of the source. The calls are words filed in the database; no cut-off is given here.

Key:
[1] = target: T1, Acetylcholinesterase (Homo sapiens, UniProt P22303); experiment: Inhibition of AChE in human serum at 20 uM by Ellman's method; type: cell-free
[2] = Antioxidant activity assessed as gallic acid equivalents by HORAC assay; type: functional
How it was run: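 Hydroxyl radical scavenging (HORAC kit). Methanol stocks (2-4 mM) diluted to 50 µM in assay buffer. Sample and fluorescein incubated 30 min at room temperature, then hydroxyl radical initiator and Fenton reagent added. Fluorescence decay read at ex 480/em 530 nm. AUC minus blank, divided by AUC of 50 µM gallic acid minus blank, gives gallic acid equivalents.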

[3] = target: T2, Cholinesterase (Homo sapiens, UniProt P06276); experiment: Inhibition of BChE in human serum at 20 uM by Ellman's method; type: cell-free
T2 sequence (P06276 whole entry): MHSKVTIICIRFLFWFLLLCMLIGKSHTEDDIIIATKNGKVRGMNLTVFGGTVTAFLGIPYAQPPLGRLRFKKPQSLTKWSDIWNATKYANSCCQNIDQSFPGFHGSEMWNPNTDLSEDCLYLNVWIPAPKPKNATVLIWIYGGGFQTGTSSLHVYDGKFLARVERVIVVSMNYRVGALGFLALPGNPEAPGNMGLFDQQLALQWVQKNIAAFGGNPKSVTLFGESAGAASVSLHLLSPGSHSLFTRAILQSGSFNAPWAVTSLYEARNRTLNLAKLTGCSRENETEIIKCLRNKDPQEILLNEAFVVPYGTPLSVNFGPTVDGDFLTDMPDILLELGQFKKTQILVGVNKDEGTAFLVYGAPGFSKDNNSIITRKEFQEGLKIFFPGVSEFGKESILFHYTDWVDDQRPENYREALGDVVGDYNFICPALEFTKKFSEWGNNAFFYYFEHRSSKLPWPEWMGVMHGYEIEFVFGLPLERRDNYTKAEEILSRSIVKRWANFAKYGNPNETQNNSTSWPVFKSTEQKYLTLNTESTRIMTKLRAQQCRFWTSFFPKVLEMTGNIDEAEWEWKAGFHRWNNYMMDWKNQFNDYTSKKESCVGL
How it was run: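 Human serum BChE, 0.02 U, in 0.1 M phosphate pH 8.0 with 340 μM DTNB and 5% methanol final. Compound preincubated with enzyme 20 min at 37 °C, then 550 μM butyrylthiocholine iodide added. Initial rate read as A412 over 240 s, with an enzyme-free blank. Percent inhibition at a single 20 μM. Mean of ≥2 independent experiments, each in triplicate.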

[4] = target: Amyloid-beta precursor protein (Homo sapiens) (UniProt P05067); experiment: Inhibition of amyloid beta42 (unknown origin) aggregation assessed as non toxic aggregrates formation measured after 48 hrs TEM imaging analysis
Amyloid-beta precursor protein (Homo sapiens), sequence (P05067 whole entry): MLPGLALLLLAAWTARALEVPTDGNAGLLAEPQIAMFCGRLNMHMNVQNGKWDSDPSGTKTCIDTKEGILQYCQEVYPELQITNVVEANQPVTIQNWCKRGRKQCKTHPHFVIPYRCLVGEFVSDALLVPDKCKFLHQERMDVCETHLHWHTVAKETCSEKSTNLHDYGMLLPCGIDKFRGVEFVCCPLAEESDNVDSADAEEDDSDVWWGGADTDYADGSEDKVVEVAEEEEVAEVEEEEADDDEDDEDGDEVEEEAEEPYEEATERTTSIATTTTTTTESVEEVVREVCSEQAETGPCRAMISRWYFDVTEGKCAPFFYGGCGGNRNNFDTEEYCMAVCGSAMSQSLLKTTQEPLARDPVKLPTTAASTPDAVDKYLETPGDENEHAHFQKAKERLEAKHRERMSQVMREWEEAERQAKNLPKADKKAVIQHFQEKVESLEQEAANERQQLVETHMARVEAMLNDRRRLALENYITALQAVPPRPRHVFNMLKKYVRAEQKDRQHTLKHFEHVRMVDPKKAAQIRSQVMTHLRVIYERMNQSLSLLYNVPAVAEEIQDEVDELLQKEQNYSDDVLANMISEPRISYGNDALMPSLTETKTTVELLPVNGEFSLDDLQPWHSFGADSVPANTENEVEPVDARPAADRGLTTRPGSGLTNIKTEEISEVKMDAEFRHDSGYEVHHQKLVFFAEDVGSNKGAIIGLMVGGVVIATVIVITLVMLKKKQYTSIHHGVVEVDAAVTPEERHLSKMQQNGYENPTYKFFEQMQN
How it was run: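 Synthetic Aβ42, freeze-dried, redissolved in PBS pH 7.4 to 60 µM and vortexed about 5 min. Compound added at 1:5 Aβ42:compound. A 20 µL aliquot applied to the grid for 2 min, negatively stained with 1% uranyl acetate for 2 min, dried and imaged by TEM at 120 kV.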

[5] = target: T2, Cholinesterase; experiment: Inhibition of BChE in human serum by Ellman's method; type: cell-free
How it was run: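 Human serum BChE, 0.02 U, in 0.1 M phosphate pH 8.0 with 340 μM DTNB and 5% methanol final. 20 min enzyme–compound preincubation at 37 °C, then 550 μM butyrylthiocholine iodide added. Rate from A412 slope over 240 s, blank-corrected. Five concentrations chosen to give 20–80% inhibition. IC50 taken from log concentration–inhibition curves. Mean of ≥2 independent triplicate experiments.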

[6] = tested on: HepG2; experiment: Cytotoxicity against human HepG2 cells assessed as cell viability upto 10 uM for 24 hrs by MTT assay; type: toxicity, cell-based; details: hepg2, 24 h
How it was run: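 HepG2 cells grown in DMEM with 10% FBS and penicillin/streptomycin at 37 °C, 5% CO2. Seeded at 5×10^3 cells/well and left to adhere overnight. Exposed 24 h to 1.25-10 µM, with DMSO vehicle as control. Then 300 µM MTT in DMEM for 2 h at 37 °C. Formazan dissolved in DMSO and read at 570 nm.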

[7] = target: T1, Acetylcholinesterase; experiment: Inhibition of AChE in human serum by Ellman's method; type: cell-free
[8] = Stability in plasma (unknown orgin) measured after 120 mins; type: ADME, cell-free; details: read-out: Stability
How it was run: (§1)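 Pooled human plasma. Compound added from a 1 µM DMSO solution and incubated at 37 °C for 0, 15, 30, 60 or 120 min. Reaction stopped with cold acetonitrile containing internal standard, then centrifuged. Supernatant analysed by reverse-phase C18 HPLC-MS in positive mode. Compound/IS peak-area ratio at each time, relative to 0 min, gives percent remaining. Phosphate buffer pH 7.4 used as control matrix, rivastigmine as positive control.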

[9] = tested on: SH-SY5Y; experiment: Inhibition of TBH-induced reactive oxygen species production in human SHSY-5Y cells at 10 uM preincubated for 24 hrs followed by TBH addition by DCFH-DA staining based flow cytometry; type: functional, cell-based
[10] = Solubility of compound in 5% DMSO/PBS solution; type: physicochemical
[11] = Stability in plasma (unknown orgin) measured upto 60 mins; type: ADME, cell-free; details: 1 h; how it was run: as §1

T1 sequence (P22303 whole entry): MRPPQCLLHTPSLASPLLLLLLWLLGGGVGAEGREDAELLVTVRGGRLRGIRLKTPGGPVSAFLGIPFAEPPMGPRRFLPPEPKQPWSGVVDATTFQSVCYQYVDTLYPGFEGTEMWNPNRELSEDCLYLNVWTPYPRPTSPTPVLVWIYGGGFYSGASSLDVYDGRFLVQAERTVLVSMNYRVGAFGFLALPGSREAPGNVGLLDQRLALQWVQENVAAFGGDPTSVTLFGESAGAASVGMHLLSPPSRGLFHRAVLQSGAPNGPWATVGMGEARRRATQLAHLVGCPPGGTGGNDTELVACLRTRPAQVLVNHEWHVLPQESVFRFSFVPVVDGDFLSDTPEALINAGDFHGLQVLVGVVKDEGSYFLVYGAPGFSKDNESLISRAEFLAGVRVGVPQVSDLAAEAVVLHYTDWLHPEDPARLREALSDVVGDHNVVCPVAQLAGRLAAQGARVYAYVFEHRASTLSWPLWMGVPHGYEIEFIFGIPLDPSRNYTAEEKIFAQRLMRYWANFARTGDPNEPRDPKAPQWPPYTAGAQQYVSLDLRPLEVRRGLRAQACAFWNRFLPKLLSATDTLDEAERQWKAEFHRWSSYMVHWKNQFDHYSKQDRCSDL

| Structure (SMILES) | inhibition [1] [%] | Activity [2] [equiv] | inhibition [3] [%] | inhibition [4] | IC50 [5] [µM] | Activity [6] | IC50 [7] [µM] | remaining at 2 h [8] [%] | inhibition [9] | solubility [10] [mM] | Stability [11] |
| --- | --- | --- | --- | --- | --- | --- | --- | --- | --- | --- | --- |
| CCN(CC)Cc1ccc(CCCCCCCCO)cc1O | 12.4 | 5.49 | 50.5 | Active | 17.5 |  |  |  |  |  |  |
| OCCCCCCCCc1ccc(CN2CCCCC2)c(O)c1 | 40.5 | 4.37 | 73.5 | Active | 6.12 | Non-Toxic | 30 | 97 | Active | < 3.9 | Stable |
| COc1cc(/C=C/C(=O)O)ccc1O |  | 4.04 |  |  |  |  |  |  |  |  |  |
| OCCCCCCCCc1ccc(CN2CCNCC2)c(O)c1 | < 10 | 1.49 | 17.7 |  |  |  |  |  |  |  |  |
| CN(Cc1ccccc1)Cc1ccc(CCCCCCCCO)cc1O | 19.4 | 3.7 | 68.3 | Active | 6.74 |  |  |  |  |  |  |
| CC(=O)N1CCN(Cc2ccc(CCCCCCCCO)cc2O)CC1 | < 10 | 4.52 | < 5 |  |  |  |  |  |  |  |  |
| CN1CCN(Cc2ccc(CCCCCCCCO)cc2O)CC1 | < 5 | 4.8 | 10.6 |  |  |  |  |  |  |  |  |
| OCCCCCCCCc1ccc(CN2CCOCC2)c(O)c1 | < 5 | 9.73 | < 10 | Active |  |  |  |  |  |  |  |
| OCCCCCCCCc1ccc(CN2CCSCC2)c(O)c1 | 12.1 | 4.38 | 16.6 |  |  |  |  |  |  |  |  |
| OCCCCCCCCc1ccc(CN2CCCCCC2)c(O)c1 | < 10 | 3.5 | 77.1 | Active | 4.62 | Non-Toxic | 785 | 85 | Active | < 5 | Stable |
| OCCCCCCCCc1ccc(CN2CCCC2)c(O)c1 | 31.1 | 4.88 | 59 |  | 13.3 |  | 47.6 |  |  |  |  |
